{"source": "PubChem BioAssay AID602403", "about": "(The Scripps Research Institute Molecular Screening Center, 2012)", "note": "Unmarked numbers belong to inactive results. Activity calls are given as the source filed them.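 How the source made its calls: active means inhibition of the enzyme-probe labelling of at least 50% at one fixed dose; inactive means inhibition below 50%.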"}
{"target": "Diacylglycerol lipase-alpha (Mus musculus) (UniProt Q6WQJ1)", "sequence (Q6WQJ1 whole entry, looked up)": "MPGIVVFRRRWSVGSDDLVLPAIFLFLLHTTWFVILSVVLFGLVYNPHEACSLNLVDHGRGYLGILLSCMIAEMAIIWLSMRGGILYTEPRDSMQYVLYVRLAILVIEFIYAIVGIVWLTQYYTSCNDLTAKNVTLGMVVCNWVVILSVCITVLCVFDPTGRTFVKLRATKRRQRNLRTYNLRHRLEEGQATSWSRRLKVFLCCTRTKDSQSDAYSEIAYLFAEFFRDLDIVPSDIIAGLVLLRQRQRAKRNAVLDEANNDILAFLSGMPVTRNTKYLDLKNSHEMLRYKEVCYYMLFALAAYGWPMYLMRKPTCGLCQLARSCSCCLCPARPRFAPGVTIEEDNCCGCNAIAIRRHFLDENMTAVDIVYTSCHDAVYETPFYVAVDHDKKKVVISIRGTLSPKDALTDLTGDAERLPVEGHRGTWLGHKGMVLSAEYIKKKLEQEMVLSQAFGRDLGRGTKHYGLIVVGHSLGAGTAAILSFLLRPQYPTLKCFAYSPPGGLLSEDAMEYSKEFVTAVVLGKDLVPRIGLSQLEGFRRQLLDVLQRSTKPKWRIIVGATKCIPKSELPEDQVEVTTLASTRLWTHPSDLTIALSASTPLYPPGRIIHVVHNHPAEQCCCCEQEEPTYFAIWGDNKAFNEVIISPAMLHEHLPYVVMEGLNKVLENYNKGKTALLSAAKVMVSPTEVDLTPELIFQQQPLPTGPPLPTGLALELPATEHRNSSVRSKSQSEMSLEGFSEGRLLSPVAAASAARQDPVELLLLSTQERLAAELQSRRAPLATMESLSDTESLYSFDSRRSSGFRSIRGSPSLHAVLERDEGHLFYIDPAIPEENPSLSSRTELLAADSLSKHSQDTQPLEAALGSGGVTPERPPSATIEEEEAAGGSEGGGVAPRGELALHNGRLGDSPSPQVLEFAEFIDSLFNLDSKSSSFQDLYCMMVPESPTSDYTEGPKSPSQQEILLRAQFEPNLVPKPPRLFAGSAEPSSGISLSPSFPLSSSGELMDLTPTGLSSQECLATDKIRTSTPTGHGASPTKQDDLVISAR", "experiment": "blocking of DAGLa probe labeling in membranes – biochemical, gel-based competitive ABPP, recombinant, fluorescence, selectivity assay for DAGLb inhibitor project, late-stage follow-up (AID 602403)", "conditions": "HEK293T membrane mouse DAGLa, at 0.4 µM, active compounds read high", "how_it_was_run": "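Material: membrane proteome of 293T HEK cells transiently overexpressing mouse DAGLa / Reagent: fluorescent activity-based probe HT-01 at 1 µM final / Timing: 30 min compound plus 30 min probe, 37 °C / Measured by: in-gel fluorescence after SDS-PAGE / Read-out basis: percent inhibition from band integrated optical density versus DMSO control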"}
{"smiles": "COc1ccccc1-c1ccc(-c2cn(C(=O)N3CCCCC3Cc3ccccc3)nn2)cc1", "note": "(stereo not drawn)", "inhibition": "40%"}
{"smiles": "O=C(N1CCCCC1Cc1ccccc1)n1cc(-c2ccc(OC(F)(F)F)cc2)nn1", "note": "(stereo not drawn)", "inhibition": "50% (active)"}
{"smiles": "COc1ccc(-c2ccc(-c3cn(C(=O)N4CCCCC4c4ccccc4)nn3)cc2)cc1", "note": "(stereo not drawn)", "inhibition": "0%"}
